In data set [1] the test system is Pseudomonas aeruginosa. The data set can be described thus: Microbiostatic activity against Pseudomonas aeruginosa ATCC 9027 after 24 hrs by turbidimetric method. The format is functional. The following applies: ATCC 9027, 24 h. In outline: (§1)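 Exponential-phase bacteria are grown overnight on TSA, then overnight at 30 °C in M9G (pH 7.0). Suspension is adjusted to OD660 0.05 (about 5·10^6–5·10^7 cfu/mL), verified by plate count. Automated serial dilutions of agent in deionised water are inoculated and incubated 24 h at 30 °C. MIC is the first concentration without turbidity.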

The subject of data set [2] is Staphylococcus aureus. The data set can be described thus: Microbiostatic activity against Staphylococcus aureus ATCC 6538 after 24 hrs by turbidimetric method. The following applies: ATCC 6538, 24 h. The format is functional. In outline:
as §1

Data set [3] relates to Pseudomonas aeruginosa. The data set can be described thus: Microbicidal activity against Pseudomonas aeruginosa ATCC 9027 after 5 days by microtiter plate method. The data set is classed as functional. To be noted: ATCC 9027, 120 h. In outline:
(§2)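 Bacterial MIC microtiter plates are held 5 days. For each of the three concentrations above the MIC, 100 µL is plated on TSA or SDA plates. MLC is the first concentration showing no growth after subculture.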

Data set [4] deals with Aspergillus niger. The data set can be described thus: Microbicidal activity against Aspergillus niger ATCC 6275 after 7 days by microtiter plate method. The format is functional. The following applies: ATCC 6275, 168 h. In outline: (§3)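 Fungal MIC microplates are kept 7 days. 100 µL from each of the three concentrations above the MIC is subcultured onto agent-free TSA or SDA plates. MLC is the lowest concentration giving no growth.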

The test system of data set [5] is Candida albicans. The data set can be described thus: Microbicidal activity against Candida albicans ATCC 10231 after 7 days by microtiter plate method. The data set is classed as functional. The following applies: ATCC 10231, 168 h. In outline:
as §3

Data set [6] has as its system Candida albicans. The data set can be described thus: Microbiostatic activity against Candida albicans ATCC 10231 after 72 hrs by turbidimetric method. The format is functional. To be noted: ATCC 10231, 72 h. In outline:
(§4)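 Turbidimetric broth microdilution: automated serial dilutions of agent in sterile deionised water, then inoculation. Spores come from 5–7 day SDA cultures at 25 °C, harvested in M9G (pH 5.0) and gauze-filtered to remove mycelium. Inoculum is set to 5·10^6–5·10^7 spores/mL by counting cell. Incubation is 72 h at 25 °C. MIC is the first concentration with no turbidity.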

A short description of data set [7]: Critical micelle concentration by conductimetry. The data set is classed as physicochemical.
The test system of data set [8] is Aspergillus niger. The data set can be described thus: Microbiostatic activity against Aspergillus niger ATCC 6275 after 72 hrs by turbidimetric method. The format is functional. The following applies: ATCC 6275, 72 h. In outline:
as §4

The subject of data set [9] is Staphylococcus aureus. The data set can be described thus: Microbicidal activity against Staphylococcus aureus ATCC 6538 after 5 days by microtiter plate method. The data set is classed as functional. To be noted: ATCC 6538, 120 h. In outline: as §2

A value given as a limit tells only on which side of the number the result lay.

As a reminder, the MIC is the least concentration at which growth counts as inhibited. The low end stands for inhibition by little substance, the high end for a need for much substance. For `C=CC(=O)OCC[N+](C)(C)CCCCCCCCCC.[Br-]`, the MIC in the data set on Pseudomonas aeruginosa [1] came out at 356 µM; in the data set on Staphylococcus aureus [2] it was 356 µM; in the data set with Candida albicans [6] it was 278 µM; in the data set with Aspergillus niger [8] it was 175 µM. For the same compound, the MLC with Pseudomonas aeruginosa [3] came to 416 µM; in the data set on Aspergillus niger [4], 280 µM; with Candida albicans [5], 359 µM; in the data set with Staphylococcus aureus [9] it was 359 µM. The same compound displayed a CMC in data set [7] of 1.16 ×10⁻² mol/L.

Consider `C=CC(=O)OCC[N+](C)(C)CCCCCCCCCCCCCCCC.[Br-]`, for which the MIC in the data set on Pseudomonas aeruginosa [1] was 237 µM; against Staphylococcus aureus [2], 275 µM; in the data set with Candida albicans [6], 24 µM; in the data set on Aspergillus niger [8], 237 µM. Moreover, the MLC with Pseudomonas aeruginosa [3] amounted to 283 µM; in the data set on Aspergillus niger [4], 283 µM; in the data set with Candida albicans [5] it was 24.7 µM; in the data set with Staphylococcus aureus [9], 283 µM. Besides, the CMC in data set [7] turned out to be 1.95 mM.

Consider `C=CC(=O)OCCCCCCCCCCC[N+](C)(C)CCCCCCCCCCCC.[Br-]`, for which the MIC against Pseudomonas aeruginosa [1] is 58.4 µM; with Staphylococcus aureus [2] it was 34.7 µM; with Candida albicans [6] it was 14.8 µM; in the data set with Aspergillus niger [8] it was 14.8 µM. For the same compound, the MLC was determined as 64.7 µM in the data set on Pseudomonas aeruginosa [3], 14.8 µM in the data set with Aspergillus niger [4], 15.4 µM in the data set on Candida albicans [5] and 34.7 µM in the data set on Staphylococcus aureus [9]. For the same compound, the CMC in data set [7] is listed as 9.66 ×10⁻⁴ mol/L.

Take `C=CC(=O)OCC[N+](C)(C)Cc1ccccc1.[Br-]`: the MIC is over 2000 µM in the data set on Pseudomonas aeruginosa [1], over 2000 µM in the data set with Staphylococcus aureus [2], over 2000 µM in the data set with Candida albicans [6] and 507 µM against Aspergillus niger [8]. Also, the MLC was over 2000 µM in the data set on Pseudomonas aeruginosa [3], 600 µM in the data set with Aspergillus niger [4], over 2000 µM with Candida albicans [5] and over 2000 µM with Staphylococcus aureus [9]. This compound displayed a CMC in data set [7] of 4.6 ×10⁻² mol/L.

As to `C=CC(=O)OCCCCCCCCCCC[N+](C)(C)CCCCCCCCCC.[Br-]`, the MIC against Pseudomonas aeruginosa [1] is 79.9 µM; in the data set with Staphylococcus aureus [2], 64.8 µM; in the data set with Candida albicans [6], 19 µM; against Aspergillus niger [8] it was 19 µM. The MLC with Pseudomonas aeruginosa [3] came out at 188 µM; in the data set with Aspergillus niger [4] it was 19.3 µM; in the data set with Candida albicans [5], 30.4 µM; in the data set on Staphylococcus aureus [9], 72.6 µM. In data set [7], this compound yielded a CMC of 2.79 mM.

Take `C=CC(=O)OCCCCCCCCCCC[N+](C)(C)CCCCCCCCCCCCCCCC.[Br-]`: the MIC in the data set on Pseudomonas aeruginosa [1] is 132 µM; in the data set with Staphylococcus aureus [2], 209 µM; in the data set on Candida albicans [6], 27.1 µM; with Aspergillus niger [8] it was 31.4 µM. Also, the MLC in the data set with Pseudomonas aeruginosa [3] amounted to 317 µM; in the data set with Aspergillus niger [4] it was 40.4 µM; with Candida albicans [5], 40.4 µM; with Staphylococcus aureus [9], 274 µM. The CMC in data set [7] was determined as 1.66 ×10⁻⁴ mol/L.

In the case of `C=CC(=O)OCC[N+](C)(C)CCCCCCCCCCCC.[Br-]`, the MIC in the data set with Pseudomonas aeruginosa [1] was 71.1 µM; against Staphylococcus aureus [2], 71.1 µM; with Candida albicans [6], 63.8 µM; in the data set with Aspergillus niger [8], 63.8 µM. Also, the MLC with Pseudomonas aeruginosa [3] amounted to 71.1 µM; with Aspergillus niger [4] it was 63.8 µM; in the data set with Candida albicans [5], 63.8 µM; in the data set on Staphylococcus aureus [9], 71.1 µM. This compound also displayed a CMC in data set [7] of 6.45 mM.

For `C=CC(=O)OCCCCCCCCCCC[N+](C)(C)Cc1ccccc1.[Br-]`, the MIC in the data set on Pseudomonas aeruginosa [1] turned out to be 154 µM; with Staphylococcus aureus [2] it was 244 µM; with Candida albicans [6] it was 154 µM; against Aspergillus niger [8], 154 µM. Further, the MLC in the data set with Pseudomonas aeruginosa [3] worked out at 447 µM; in the data set on Aspergillus niger [4], 238 µM; in the data set with Candida albicans [5], 447 µM; in the data set on Staphylococcus aureus [9], 306 µM. Moreover, the CMC in [7] amounted to 3.34 ×10⁻² mol/L.

With `C=CC(=O)OCCCCCCCCCCC[N+](C)(C)CCCCCCCCCCCCCC.[Br-]`, the MIC with Pseudomonas aeruginosa [1] is 44.8 µM; against Staphylococcus aureus [2] it was 104 µM; against Candida albicans [6] it was 16.8 µM; against Aspergillus niger [8] it was 24.9 µM. For the same compound, the MLC in the data set with Pseudomonas aeruginosa [3] was 103 µM; in the data set with Aspergillus niger [4], 24.9 µM; in the data set on Candida albicans [5], 16.8 µM; in the data set with Staphylococcus aureus [9], 164 µM. The compound further came in with a CMC in [7] of 4.68 ×10⁻⁴ mol/L.

In the case of `C=CC(=O)OCC[N+](C)(C)CCCCCCCCCCCCCC.[Br-]`, the MIC against Pseudomonas aeruginosa [1] was found to be 112 µM; in the data set on Staphylococcus aureus [2], 178 µM; against Candida albicans [6], 18.1 µM; against Aspergillus niger [8] it was 178 µM. The MLC was determined as 114 µM in the data set on Pseudomonas aeruginosa [3], 232 µM in the data set on Aspergillus niger [4], 18.4 µM in the data set with Candida albicans [5] and 232 µM in the data set on Staphylococcus aureus [9]. Besides, the CMC in [7] turned out to be 2.99 mM.

These data come from ChEMBL document CHEMBL1153014, “Synthesis and antimicrobial properties of polymerizable quaternary ammoniums” (Eur J Med Chem, 2009).
